The source made the active and inactive calls. The rule behind the calls is not given here.

The values that follow come from ChEMBL document CHEMBL1148736, “N-Acylthiadiazolines, a new class of liver X receptor agonists with selectivity for LXRbeta” (J Med Chem, 2007).

Data set [1] addresses T1, Oxysterols receptor LXR-alpha (Homo sapiens, UniProt Q13133).
T1 sequence (Q13133 whole entry): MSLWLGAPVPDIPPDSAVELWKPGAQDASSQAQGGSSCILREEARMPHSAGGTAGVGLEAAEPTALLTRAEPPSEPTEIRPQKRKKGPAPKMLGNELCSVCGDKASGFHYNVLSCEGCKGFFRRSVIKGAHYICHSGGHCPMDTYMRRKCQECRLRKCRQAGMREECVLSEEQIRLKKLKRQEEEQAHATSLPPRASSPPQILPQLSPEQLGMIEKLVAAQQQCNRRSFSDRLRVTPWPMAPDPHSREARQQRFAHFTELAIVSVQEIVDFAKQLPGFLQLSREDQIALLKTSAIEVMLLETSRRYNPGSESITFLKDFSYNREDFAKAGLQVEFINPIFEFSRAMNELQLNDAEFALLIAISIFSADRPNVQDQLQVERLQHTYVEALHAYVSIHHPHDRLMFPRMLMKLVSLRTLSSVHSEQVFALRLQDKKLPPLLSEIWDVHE
Briefly: Agonist activity at GAL-linked human LXRalpha expressed in THP1 cells assessed as stimulation of coactivator recruitment by FRET assay. It is filed as functional. A digest of the protocol: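 Cell-free TR-FRET coactivator recruitment: 20 nM His-tagged hLXRα or hLXRβ, 300 nM biotinylated SRC-1 peptide, Eu-anti-His antibody, APC-streptavidin. 12-point curves from 20 µM; 1 h at 37 °C. Duplicate. %E = maximal coactivator recruitment relative to reference dual agonist in same experiment.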

The next data set has as its system THP-1. Briefly: Increase in ABCA1 gene expression in THP1 cells at 1 uM relative to GW-3965. It is filed as functional, Homo sapiens. The method, boiled down:
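THP-1 cells differentiated with 40 ng/mL PMA for 1 day, then switched to RPMI with 2% lipoprotein-deficient FBS. Compound added 6 h later at 1 or 10 µM in DMSO, incubated 24 h. ABCA1 mRNA by one-step TaqMan qRT-PCR, triplicate, multiplexed with 36B4; fold induction vs DMSO, expressed relative to reference dual agonist.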

A further data set concerns Hepatocyte. Briefly: Induction on FAS gene expression in human primary hepatocytes at 1 uM. The class given is functional, cell-based. A digest of the protocol: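 Primary human hepatocytes treated with 1 µM compound; FAS mRNA measured by TaqMan-based qRT-PCR.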
For data set [2], the system named is Macrophage. Briefly: Induction of ABCA1 gene expression in LXRbeta deficient mouse macrophages. It is filed as functional, cell-based. A digest of the protocol:
(§1)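 Thioglycollate-elicited peritoneal macrophages from LXR-null mice, plated 24 h. Treated as for THP-1 without PMA: 2% lipoprotein-deficient serum medium, compound in DMSO for 24 h. ABCA1 mRNA by TaqMan qRT-PCR with 36B4 control, fold vs DMSO. Two concentrations used.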

Data set [3] deals with Macrophage. Briefly: Induction of ABCA1 gene expression in LXRalpha and LXRbeta deficient mouse macrophages. The class given is functional, cell-based. The method, boiled down: as §1
Data set [4] concerns Macrophage. Briefly: Induction of APO-AI-dependent cholesterol efflux in mouse macrophages. It is filed as functional, cell-based. A digest of the protocol:
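Peritoneal macrophages labelled 24 h with [3H]cholesterol (1.0 µCi/mL) plus ACAT inhibitor 58-035 (2 µg/mL), with compound. Then 2–4 h equilibration in label-free medium with compound. Efflux for 4 h into DMEM/0.2% BSA with or without apoAI (15 µg/mL). apoAI-dependent efflux = medium radioactivity as % of total cell plus medium. Triplicate.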

Data set [5] concerns the target T2, Oxysterols receptor LXR-alpha (Homo sapiens) (UniProt Q13133).
T2 sequence (whole entry): T1 sequence (Q13133 whole entry)
Briefly: Activity at human LXRalpha by Gal4 transactivation assay relative to GW-3965. A digest of the protocol:
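GAL4 DBD fused to hLXRα or hLXRβ LBD in pcDNA3, co-transfected into HepG2 with luciferase reporter. Cells in DMEM with 10% lipoprotein-deficient FBS, 7.5 µM lovastatin, 100 µM mevalonic acid. Ligand added 24 h post-transfection as 11-point curves from 10 µM; luciferase read after 16 h. Run in quadruplicate. %E = max fold induction vs max fold induction of reference dual agonist in same experiment.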

Data set [6] concerns the target T3, Bile acid receptor (Homo sapiens) (UniProt Q96RI1).
T3 sequence (whole entry): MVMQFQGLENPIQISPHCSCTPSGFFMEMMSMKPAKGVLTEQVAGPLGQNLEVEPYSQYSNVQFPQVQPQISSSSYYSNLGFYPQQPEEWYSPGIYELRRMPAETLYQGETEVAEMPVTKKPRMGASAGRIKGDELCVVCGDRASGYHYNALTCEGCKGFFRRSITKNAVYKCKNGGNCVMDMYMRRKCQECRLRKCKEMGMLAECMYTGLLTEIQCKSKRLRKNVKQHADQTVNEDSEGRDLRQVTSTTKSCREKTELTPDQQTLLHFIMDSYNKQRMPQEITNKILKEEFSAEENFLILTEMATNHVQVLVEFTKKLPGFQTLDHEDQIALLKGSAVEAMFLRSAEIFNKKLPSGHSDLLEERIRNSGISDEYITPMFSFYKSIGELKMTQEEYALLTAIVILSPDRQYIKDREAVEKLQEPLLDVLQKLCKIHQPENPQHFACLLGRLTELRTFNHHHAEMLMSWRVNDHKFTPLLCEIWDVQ
Briefly: Activity at FXR by cell based assay. The class given is functional.

For data set [7], the target named is T4, Glucocorticoid receptor (Homo sapiens) (UniProt P04150).
T4 sequence (whole entry): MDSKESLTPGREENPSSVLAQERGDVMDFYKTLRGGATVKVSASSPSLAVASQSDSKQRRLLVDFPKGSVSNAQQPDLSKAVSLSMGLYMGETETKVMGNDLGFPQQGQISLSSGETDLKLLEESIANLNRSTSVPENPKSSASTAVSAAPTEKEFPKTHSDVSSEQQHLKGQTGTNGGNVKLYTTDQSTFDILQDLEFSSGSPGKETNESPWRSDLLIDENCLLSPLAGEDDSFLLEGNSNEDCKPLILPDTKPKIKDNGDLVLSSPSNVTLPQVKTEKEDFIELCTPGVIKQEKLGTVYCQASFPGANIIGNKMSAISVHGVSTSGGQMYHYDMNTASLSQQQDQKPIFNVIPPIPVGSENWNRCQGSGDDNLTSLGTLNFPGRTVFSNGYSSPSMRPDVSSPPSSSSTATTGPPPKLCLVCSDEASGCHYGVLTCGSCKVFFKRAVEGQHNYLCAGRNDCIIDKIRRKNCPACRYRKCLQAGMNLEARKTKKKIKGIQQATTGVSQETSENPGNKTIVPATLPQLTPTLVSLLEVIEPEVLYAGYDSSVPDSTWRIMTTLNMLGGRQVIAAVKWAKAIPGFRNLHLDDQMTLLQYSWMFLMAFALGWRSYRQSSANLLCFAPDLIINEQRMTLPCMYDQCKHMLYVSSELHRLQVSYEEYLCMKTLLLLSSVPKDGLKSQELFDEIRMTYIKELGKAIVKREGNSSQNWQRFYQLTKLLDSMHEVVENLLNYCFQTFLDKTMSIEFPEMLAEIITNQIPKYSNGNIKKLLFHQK
Briefly: Activity at GR by cell based assay. It is filed as functional.

Data set [8] is described as follows: Volume of distribution at steady state in C57BL/6 mouse at 5 mg/kg, iv. It is filed as ADME, organism-based. Set-up: dose 5 mg/kg, route intravenous. Particulars: in vivo, read-out: Vss. The method, boiled down: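 Mouse PK study, IV and PO; compound formulated at 2.5 mg/mL in PEG300/Tween 80 (4:1). IV dose 5 mpk (AUC, Cmax, clearance, Vss); oral dose 20 mpk (AUC, Cmax, bioavailability, t1/2).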

As for `COc1cccc(C2SC(c3ccc(Cl)cc3)=NN2C(=O)c2c(F)cc(F)cc2F)c1OC` (racemic), in [1], the concentration giving a half-maximal response (EC50) was found to be 2300 nM. Besides, the Activity in the data set with THP-1 worked out at 34%. Also, the outcome (in the data set on Hepatocyte; in the data set with Macrophage [3]; in data set [6]; in data set [7]) was inactive. In addition, the result in the data set with Macrophage [2] and with Macrophage [4] was Active. In data set [5], this compound came in with an Efficacy of 19%. For the same compound, in data set [8], the Vd came to 1.65 L/kg.

A word on the EC50: it is the midpoint of the concentration-response curve.
